Measured values from different studies.
Lines come from different studies, so protocols differ.
Target: Serine/threonine-protein kinase 17A (STK17A, Homo sapiens, UniProt Q9UEE5)
One construct used (Q9UEE5 1-414): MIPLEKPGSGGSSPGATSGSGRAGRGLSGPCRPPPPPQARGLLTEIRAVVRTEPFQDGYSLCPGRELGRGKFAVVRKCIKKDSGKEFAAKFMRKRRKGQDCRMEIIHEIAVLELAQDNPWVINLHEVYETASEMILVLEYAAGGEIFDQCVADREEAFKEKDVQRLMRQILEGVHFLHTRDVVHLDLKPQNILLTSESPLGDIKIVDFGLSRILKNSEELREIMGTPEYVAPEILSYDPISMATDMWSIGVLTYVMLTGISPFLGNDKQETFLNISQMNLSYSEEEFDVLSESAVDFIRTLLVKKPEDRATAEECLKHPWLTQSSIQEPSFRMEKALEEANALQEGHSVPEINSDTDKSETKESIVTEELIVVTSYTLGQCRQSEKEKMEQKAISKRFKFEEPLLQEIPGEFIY

| Compound | test | conditions | quantity | value |
| --- | --- | --- | --- | --- |
| Cc1nn(C)cc1-c1nc2c(N3CCN(Cc4ccc(Cl)cc4)CC3)c(Cl)cnc2[nH]1 | binding, competition with immobilised ligand | 1 µM | remaining binding | 13% |
| CC(C)(C)c1cc(C=C(C#N)C#N)cc(Br)c1O | enzyme activity, inhibitor | 0.5 µM | remaining activity | 92.3% |
| C#Cc1n[nH]c2c(-c3cn([C@@H](C)c4ccccc4)c(=O)[nH]c3=O)cc(F)cc12 | enzyme activity, inhibitor | 0.1 µM | inhibition | 1.1% |
| Cn1cncc1[C@](O)(COc1ccc(C#N)cc1-c1ccc(OC(F)(F)F)cc1)c1ccc(C#N)cc1 | cell-free assay, competition with immobilised ligand | 1 µM | remaining binding | 100% |
| Cn1cc(-c2cccc(N3CCc4c(sc5c4CC(C)(C)C5)C3=O)c2CO)cc(Nc2ccncn2)c1=O | enzyme activity, inhibitor | 1 µM | inhibition | -5% |
| COc1ncccc1-c1cnn2ccc(N3CCN(C(=O)OC(C)C)CC3)nc12 | binding, competition with immobilised ligand | 1 µM | remaining binding | 6.4% |
| C#Cc1n[nH]c2c(-c3cn([C@@H](C)c4ccccn4)c(=O)[nH]c3=O)cc(F)cc12 | enzyme activity, inhibitor | 0.1 µM | inhibition | -0.6% |
| O=c1[nH]c2ccccc2n1C1CCN(Cc2ccc(-c3[nH]c4cc5ncnc5cc4nc3-c3ccccc3)cc2)CC1 | cell-free assay | 0.5 µM | remaining signal | 98.2% |
| Cn1cc(-c2cc(F)cc(N3CCn4c(cc5c4CCCC5)C3=O)c2CO)cc(Nc2ccc(N3CCN(C4COC4)CC3)cn2)c1=O | enzyme activity, inhibitor | 0.1 µM | inhibition | 3% |
| Nc1ncc(-c2nc(N3CCOCC3)nc(N3CCOCC3)n2)c(C(F)F)n1 | binding, competition with immobilised ligand | 10 µM | remaining binding | 89% |
